We go through three compounds from ChEMBL document CHEMBL2176927 (J Med Chem, 2012).

The source made the active and inactive calls. The rule behind the calls is not given here.

Data set [1] in a line: Clearance in rat liver microsomes. The format is ADME, Microsome. Put shortly:
(§1)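 Hepatic clearance (Clhep) predicted from incubation with human, rat or mouse liver microsomes.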
A general note: Liver microsomes are a subcellular fraction often used to study metabolism.

The nature of data set [2]: Plasma protein binding in mouse. In kind it is ADME, cell-free. The conditions noted are these: read-out: PPB (converted).
Data set [3] is described as follows: Clearance in human liver microsomes. The format is ADME, Microsome. The essentials: as §1
The next data set concerns the target Cytochrome P450 2C9 (Homo sapiens, UniProt P11712). Kind of data set: Inhibition of CYP2C9-mediated warfarin metabolism. In kind it is ADME. The conditions noted are these: recombinant enzyme.
A short description of data set [4]: Cytotoxicity against human MCF7/neo expressing HER2 after 3 days. In kind it is functional.
The subject of data set [5] is PC-3. Kind of data set: Cytotoxicity against human pTEN deficient PC3 after 3 days. The format is functional, cell-based. Particulars: PC-3, 72 h.
The nature of data set [6]: Plasma protein binding in rat. The format is ADME, cell-free. The conditions noted are these: read-out: PPB (converted).
Data set [7] is described as follows: AUC in mouse at 5 mg/kg, po. In kind it is ADME, organism-based. On the set-up: dose 5 mg/kg, route oral. The conditions noted are these: plasma.
The target of a further data set is T1, Cytochrome P450 1A2 (Homo sapiens, UniProt P05177).
T1 sequence (P05177 whole entry): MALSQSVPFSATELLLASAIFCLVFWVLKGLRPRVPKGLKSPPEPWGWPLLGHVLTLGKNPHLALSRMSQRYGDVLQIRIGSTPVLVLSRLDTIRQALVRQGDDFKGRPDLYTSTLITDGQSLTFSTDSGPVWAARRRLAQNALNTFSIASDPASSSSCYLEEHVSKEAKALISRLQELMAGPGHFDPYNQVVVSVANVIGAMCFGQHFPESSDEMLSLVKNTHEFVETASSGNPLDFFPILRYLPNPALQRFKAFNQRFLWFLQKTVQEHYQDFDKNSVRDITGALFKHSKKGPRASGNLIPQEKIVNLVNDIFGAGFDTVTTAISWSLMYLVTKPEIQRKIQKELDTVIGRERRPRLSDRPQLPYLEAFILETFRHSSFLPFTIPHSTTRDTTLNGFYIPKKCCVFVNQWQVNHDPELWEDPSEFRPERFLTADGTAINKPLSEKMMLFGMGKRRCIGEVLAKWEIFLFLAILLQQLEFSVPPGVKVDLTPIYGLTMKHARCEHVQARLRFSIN
Kind of data set: Inhibition of CYP1A2-mediated phenacetin metabolism. In kind it is ADME. Particulars: recombinant enzyme.

Data set [8] can be described thus: Plasma protein binding in human. In kind it is ADME, cell-free. The conditions noted are these: read-out: PPB (converted).
Data set [9] can be described thus: Clearance in mouse liver microsomes. In kind it is ADME, Microsome. Put shortly: as §1
A further data set has as its target Cytochrome P450 3A4 (Homo sapiens, UniProt P08684). Kind of data set: Inhibition of CYP3A4-mediated midazolam and testosterone metabolism. The format is ADME. Particulars: recombinant enzyme.
A short description of data set [10]: Half life in mouse at 1 mg/kg, iv. In kind it is ADME, organism-based. On the set-up: dose 1 mg/kg, route intravenous. Particulars: in vivo.
Data set [11] is described as follows: Volume of distribution at steady state in mouse at 1 mg/kg, iv. In kind it is ADME, organism-based. The arrangement: dose 1 mg/kg, route intravenous. The conditions noted are these: in vivo, read-out: Vdss.
Data set [12] can be described thus: Inhibition of mTORC2 in human pTEN deficient NCI-PC3 cells assessed as reduction of Akt phosphorylation at Ser473. The format is cell-based.
Data set [13] is described as follows: Oral bioavailability in mouse at 5 mg/kg. The format is ADME, organism-based. The conditions noted are these: in vivo.
Another data set has as its target Cytochrome P450 2C19 (Homo sapiens, UniProt P33261). Kind of data set: Inhibition of CYP2C19-mediated mephenytoin metabolism. In kind it is ADME. The conditions noted are these: recombinant enzyme.
Data set [14] can be described thus: Clearance in mouse at 1 mg/kg, iv. On the set-up: dose 1 mg/kg, route intravenous. In kind it is ADME, organism-based. Particulars: in vivo.
Another data set addresses Cytochrome P450 2D6 (Homo sapiens, UniProt P10635). Put plainly: Inhibition of CYP2D6-mediated dextromethorphan metabolism. The format is ADME. The conditions noted are these: recombinant enzyme.
Data set [15] is described as follows: Selectivity ratio of Ki for PI3Kalpha to Ki for mTOR.
The species entered for data set [16] is Mus musculus. The conditions noted are these: PC-3, 25 to 100 mg/kg.
Data set [17] concerns PC-3. Put plainly: Antitumor activity against human PC3 cells xenografted mouse assessed as tumor growth inhibition at […] to 100 mg/kg, po bid for 14 days. In kind it is functional, organism-based. Put shortly:
(§2)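 Female NCR.nude mice with subcutaneous NCI-PC3 flank tumours, dosed orally once daily (or twice daily at the same daily total) for 14 days from a mean tumour volume of 200 mm3; 5 mice/group. Caliper volume is (L x W x W)/2, measured twice weekly.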
In general terms: A xenograft is tissue or cells of one species grown in another, often human tumour cells in immunodeficient mice.

The test system of data set [18] is PC-3. Kind of data set: Antitumor activity against human PC3 cells xenografted mouse assessed as tumor growth inhibition at 50 mg/kg, po qd for 14 days. In kind it is functional, organism-based. The arrangement: dose 50 mg/kg. The essentials: as §2
Data set [19] concerns Mus musculus. Kind of data set: Toxicity in human PC3 cells xenografted mouse assessed as reduction of body weight at 200 mg/kg, po qd for 14 days. Particulars: in vivo, 336 h. In kind it is organism-based, PC-3. The arrangement: dose 200 mg/kg, route oral; scale not given: the % may be the effect or the level left. The essentials:
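Same PC3 s.c. xenograft in nude mice with QD oral dosing, 5 animals per group. Body weight was measured twice weekly; loss above 10% is the protocol limit for tolerated doses and triggers a dosing holiday.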

The species entered for data set [20] is Mus musculus. The conditions noted are these: PC-3, 25 to 100 mg/kg. The source holds these as a separate data set.
The species named for data set [21] is Mus musculus. The conditions noted are these: U-87MG ATCC, 100 mg/kg.
Data set [22] is filed under the species Mus musculus. Particulars: U-87MG ATCC, 100 mg/kg. This is another data set of the same source.
For data set [23], the system named is PC-3. Kind of data set: Antitumor activity against human PC3 cells xenografted mouse assessed as tumor growth inhibition at 6.25 to 100 mg/kg, po qd for 14 days. In kind it is functional, organism-based. Put shortly: as §2

One may read the IC50 as the point on the concentration scale where inhibition reaches its midpoint. What is called AUC is concentration integrated over time. The term half-life denotes how long it takes for the measured level to halve. Broadly, the bioavailability is dose-corrected exposure relative to a reference, in per cent. As a reminder, the clearance is a measure of how efficiently the substance is removed, as volume per time.

Chain of Cytochrome P450 2C9 (P11712 whole entry): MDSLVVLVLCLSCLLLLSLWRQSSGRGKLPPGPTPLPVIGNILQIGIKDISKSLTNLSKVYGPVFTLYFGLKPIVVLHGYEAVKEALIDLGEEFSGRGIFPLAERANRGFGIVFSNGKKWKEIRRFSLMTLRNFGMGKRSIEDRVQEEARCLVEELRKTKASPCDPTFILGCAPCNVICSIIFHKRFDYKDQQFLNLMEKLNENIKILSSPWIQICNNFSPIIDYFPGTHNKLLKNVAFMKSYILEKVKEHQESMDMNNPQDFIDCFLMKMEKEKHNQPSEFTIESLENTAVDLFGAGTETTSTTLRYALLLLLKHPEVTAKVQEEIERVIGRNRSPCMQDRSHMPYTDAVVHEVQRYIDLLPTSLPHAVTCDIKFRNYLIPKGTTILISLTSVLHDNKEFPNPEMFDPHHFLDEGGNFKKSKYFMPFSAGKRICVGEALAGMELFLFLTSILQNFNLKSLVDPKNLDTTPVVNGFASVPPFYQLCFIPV
Chain of Cytochrome P450 2D6 (P10635 whole entry): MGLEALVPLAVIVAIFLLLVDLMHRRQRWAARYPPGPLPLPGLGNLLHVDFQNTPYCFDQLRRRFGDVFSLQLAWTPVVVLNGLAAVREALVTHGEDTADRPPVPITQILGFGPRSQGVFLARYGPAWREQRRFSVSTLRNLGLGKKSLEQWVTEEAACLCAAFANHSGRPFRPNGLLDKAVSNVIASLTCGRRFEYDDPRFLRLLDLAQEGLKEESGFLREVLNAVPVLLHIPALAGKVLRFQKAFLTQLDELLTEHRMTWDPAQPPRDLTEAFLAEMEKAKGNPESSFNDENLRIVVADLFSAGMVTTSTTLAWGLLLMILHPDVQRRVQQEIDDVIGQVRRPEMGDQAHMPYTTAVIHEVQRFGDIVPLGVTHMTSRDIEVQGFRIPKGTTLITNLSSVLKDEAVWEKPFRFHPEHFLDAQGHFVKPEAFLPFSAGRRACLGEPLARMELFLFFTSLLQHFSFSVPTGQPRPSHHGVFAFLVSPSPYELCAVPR
Chain of Cytochrome P450 2C19 (P33261 whole entry): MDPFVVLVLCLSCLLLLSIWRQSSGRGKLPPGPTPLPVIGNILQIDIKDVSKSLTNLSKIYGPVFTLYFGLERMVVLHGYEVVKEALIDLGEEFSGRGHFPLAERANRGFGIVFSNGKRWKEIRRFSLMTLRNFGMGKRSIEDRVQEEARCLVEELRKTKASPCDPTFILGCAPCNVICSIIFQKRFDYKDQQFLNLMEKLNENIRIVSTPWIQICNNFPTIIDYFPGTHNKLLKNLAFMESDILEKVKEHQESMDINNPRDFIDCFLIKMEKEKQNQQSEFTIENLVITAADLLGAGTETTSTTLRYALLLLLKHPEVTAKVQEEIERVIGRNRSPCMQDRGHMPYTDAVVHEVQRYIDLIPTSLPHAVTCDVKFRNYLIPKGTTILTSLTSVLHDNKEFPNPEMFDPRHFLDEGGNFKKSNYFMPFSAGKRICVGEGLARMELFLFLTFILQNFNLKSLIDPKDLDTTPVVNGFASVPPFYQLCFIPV
Chain of Cytochrome P450 3A4 (P08684 whole entry): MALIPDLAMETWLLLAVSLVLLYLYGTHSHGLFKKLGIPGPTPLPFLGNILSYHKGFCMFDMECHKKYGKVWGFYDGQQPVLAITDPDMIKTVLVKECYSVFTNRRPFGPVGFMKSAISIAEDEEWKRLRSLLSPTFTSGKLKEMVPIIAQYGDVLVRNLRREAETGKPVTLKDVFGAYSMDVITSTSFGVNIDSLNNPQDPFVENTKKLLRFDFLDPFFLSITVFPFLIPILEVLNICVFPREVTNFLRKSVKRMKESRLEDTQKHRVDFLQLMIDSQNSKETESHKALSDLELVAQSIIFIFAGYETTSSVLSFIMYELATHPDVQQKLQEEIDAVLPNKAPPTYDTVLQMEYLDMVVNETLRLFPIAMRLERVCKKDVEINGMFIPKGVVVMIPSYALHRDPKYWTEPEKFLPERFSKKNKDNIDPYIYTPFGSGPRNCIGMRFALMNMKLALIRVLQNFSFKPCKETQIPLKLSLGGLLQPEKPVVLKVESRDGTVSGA

For the compound `CCNC(=O)Nc1ccc(-c2nc3c(c(N4CCOC[C@@H]4C)n2)CCN(c2nc(C)ns2)C3)cc1`, the figures for the CLhep predicted in data set [1], in [3] and in [9] were 29 mL/min/kg, 19 mL/min/kg and 58 mL/min/kg, respectively. Further, the fraction unbound is 0.02 in data set [2], 0.04 in data set [6] and 0.03 in data set [8]. The “inhibition (INH)” value at Cytochrome P450 2C9, at Cytochrome P450 1A2, at Cytochrome P450 3A4, at Cytochrome P450 2C19 and at Cytochrome P450 2D6 was “Not Active” in each case. In addition, the IC50 in [4] is 69 nM; with PC-3 [5] it was 230 nM; in data set [12], 8.7 nM. In addition, the AUC in data set [7] amounted to 2.5 µM·h. In data set [10], the half-life is 0.53 h. Besides, in data set [11], the Vd is 0.72 L/kg. In data set [13], this compound registered a bioavailability of 32%. The clearance in data set [14] is 22 mL/min/kg.

For `CCNC(=O)Nc1ccc(-c2nc(N3CCOCC3)c3sc(C(C)(C)O)cc3n2)cc1`, the Ratio Ki in data set [15] came to 20.

On to `CCNC(=O)Nc1ccc(-c2nc3c(c(N4CCOC[C@@H]4C)n2)CCN(c2ncccn2)C3)cc1`, for which the CLhep predicted is 33 mL/min/kg in [1], 15 mL/min/kg in [3] and 61 mL/min/kg in data set [9]. Further, the fraction unbound in [2] is 0.01; in data set [6], 0.03; in [8], 0.02. Moreover, the inhibition entry in the data set filed under Mus musculus [16] and in the data set filed under Mus musculus [20] was “Active” each time. For the same compound, the “inhibition (INH)” value on Cytochrome P450 2C9, at Cytochrome P450 1A2, on Cytochrome P450 3A4, on Cytochrome P450 2C19 and on Cytochrome P450 2D6 was “Not Active” each time. In addition, the values for the IC50 (in data set [4]; with PC-3 [5]; in data set [12]) were 57 nM, 150 nM and 3.3 nM, respectively. The TGI entry in the data set on PC-3 [17], in the data set on PC-3 [18] and in the data set with PC-3 [23] was “Active” each time. In data set [7], the AUC worked out at 2 µM·h. For the same compound, the Activity with Mus musculus [19] stood at 10%. For the same compound, in data set [10], the half-life was 1.7 h. In data set [11], the Vd amounted to 1.2 L/kg. In addition, the inhibition entry in the data set filed under Mus musculus [21] and in the data set listed under Mus musculus [22] was “inactive” each time. Besides, the bioavailability in [13] turned out to be 42%. The clearance in data set [14] stood at 36 mL/min/kg.
